Measurements published in PMC7611836 (Journal of natural products, 2020).
Like-named read-outs stand apart in the source and are kept apart here.

Experiments:
C4-2 cells [1] = assay: Oxygen consumption rate; type: cell-based, Human; details: 1 μM
How it was run: (§1)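 Mycoplasma-tested cells, 20,000 per poly-L-lysine-coated well, 16 h at 37 °C, 5% CO2. Moved to carbonate-free RPMI assay buffer (4.5 g L-1 glucose, pyruvate, pH 7.4) for 60 min CO2-free. […] Rotenone-insensitive rate subtracted; traces set to 100% pre-addition. n = 6 treated, 16 control; mean ± S.E.M.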

C4-2B cells [2] = assay: Cell growth curves; type: cell-based, Human; details: 1 μM
How it was run: (§2)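 Cells were seeded at 1,000 per well in RPMI 1640 with 10% FBS, 25 mM HEPES and 1 mM pyruvate, then grown with 1 μM test compound. Read-out was confluence (% of well surface covered by adherent cells) over time, also taken after 150 h. Eight replicates per condition; mean ± S.E.M.; unpaired two-tailed t-test.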

C4-2B cells [3] = assay: Oxygen consumption rate; type: cell-based, Human; details: 1 μM
How it was run: as §1

C4-2 cells [4] = assay: Cell growth curves; type: cell-based, Human; details: 1 μM
How it was run: as §2

PNT2 cells [5] = assay: Oxygen consumption rate; type: cell-based, Human; details: 1 μM
How it was run: as §1

C4-2B cells [6] = assay: Cell viability and cell count; type: cell-based, Human; details: 1 μM, 48 hours
How it was run: (§3)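 150,000 cells per well were grown overnight, then given 1 μM test compound (ethanolic stock diluted in medium) or ethanol control for 48 h. Cells were trypsinized, pelleted (400 x g, 5 min), resuspended in PBS, stained with acridine orange/DAPI, and read for viability and count. n = 4 treated, 10 control; mean ± S.E.M.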

cancer cell = details: Annexin V flow cytometry; cited from earlier work
[7] = cited from earlier work; for neurotoxicity / crossing of the blood-brain barrier: rats and mice; for detection in brain as metabolite of 1 and 2: rat model of Parkinson's disease
C4-2 cells [8] = assay: Cell viability and cell count; type: cell-based, Human; details: 1 μM, 48 hours
How it was run: as §3

PNT2 cells [9] = assay: Cell growth curves; type: cell-based, Human; details: 1 μM
PNT2 cells [10] = assay: Cell viability and cell count; type: cell-based, Human; details: 1 μM, 48 hours
How it was run: as §3

[11] = tested on: A-549 lung, HCT-8 intestinal, RPMI-7951 skin, TE671 brain, and KB cervical cancer cells; details: range over all cell types; cited from earlier work

For COc1cc2c(cc1OC)[C@@H]1C(=O)c3ccc4c(c3O[C@@H]1CO2)C[C@H](C(C)CO)O4 (mixture of isomers) [compound 5, (6aS,12aS,5′R,6′R)- and (6aS,12aS,5′R,6′S)-6′,7′-Dihydroamorphigenin], the oxygen consumption rate (C4-2 cells [1]) was “powerful effect”, the “proliferation (cell growth)” value (C4-2B cells [2]) was “responded” and the oxygen consumption rate (C4-2B cells [3]) was “powerful effect”. For the same molecule, the “proliferation (cell growth)” value (C4-2 cells [4]) was “particularly affected”, the oxygen consumption rate (PNT2 cells [5]) was “powerful effect” and the cell count (C4-2B cells [6]) was “marginal effects”.

For Cc1nc(-c2nc(-c3ccc(OC(F)(F)F)cc3)no2)nn1Cc1cccc(N2CCC(S(C)(=O)=O)CC2)c1 [IACS-01079], the “effect on cancer cell proliferation and viability” value (cancer cell) is given as “inhibit both cancer cell proliferation and viability”.

For C=C(C)[C@H]1Cc2c(ccc3c2O[C@@H]2COc4cc(OC)c(OC)cc4[C@@H]2C3=O)O1 [compound 1, rotenone], the “proliferation (cell growth)” value (C4-2B cells [2]) is given as “did not proliferate”, the “proliferation (cell growth)” value (C4-2 cells [4]) is given as “did not proliferate” and the neurotoxicity ([7]; 3 mg kg^-1 day^-1) is given as “cause neuronal damage”. The “crossing of the blood-brain barrier” value [7] was “cross the blood-brain barrier”, the cell count (C4-2 cells [8]) was “affected cell counts” and the cell count (C4-2B cells [6]) was “affected cell counts”. The “proliferation (cell growth)” value (PNT2 cells [9]) was “retained their ability to proliferate, albeit at a substantially reduced rate” and the cell count (PNT2 cells [10]) was “affected cell counts”.

For COc1cc2c(cc1OC)[C@@H]1C(=O)c3ccc4c(c3O[C@@H]1CO2)C=CC(C)(C)O4 [compound 2, deguelin], the neurotoxicity ([7]; 6 mg kg^-1 day^-1) is listed as “cause neuronal damage” and the “crossing of the blood-brain barrier” value [7] is listed as “cross the blood-brain barrier”.

For COc1cc2c(cc1OC)[C@@H]1C(=O)c3ccc4c(c3O[C@@H]1CO2)C[C@H](C(C)(C)O)O4 [compound 4, (6aS,12aS,5′R)-Dalpanol], the “ED50 (half-maximal effective concentration), cytotoxicity” value [11] is listed as 0.48 to 4.83 µg/mL.

In the case of C=C(C)[C@H]1Cc2c(ccc3c2O[C@@H]2COc4cc(OC)c(OC)cc4[C@]2(O)C3=O)O1 [compound 7, (6aR,12aR,5′R)-Rotenolone], the “detection in brain as metabolite of 1 and 2” value [7] is listed as “detected in the brains of treated animals” and the “crossing of the blood-brain barrier” value [7] is listed as “cross the BBB”.

In the case of COc1cc2c(cc1OC)[C@]1(O)C(=O)c3ccc4c(c3O[C@@H]1CO2)C=CC(C)(C)O4 [compound 8, tephrosin], the “detection in brain as metabolite of 1 and 2” value [7] is listed as “detected in the brains of treated animals” and the “crossing of the blood-brain barrier” value [7] is listed as “cross the BBB”.
